Bioassay records (PubChem BioAssay)
PolyA inhibitor: yeast polyadenylation inhibition. S. cerevisiae SKY197-pL101 polyadenylation reporter, beta-gal luminescence; efflux-impaired pdr1/pdr3 knockout yeast; score 100 = 6 SD above DMSO. activity score, % at 12 µM. 0.02% of 300,000 active;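 active = lowest replicate activity score at least 50, where 100 means six control SD above control mean; inconclusive = lowest score under 50 but half or more replicates reach 50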;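 also: yeast exposed to compound for 9 h at 30 °C; higher score means more reporter readthrough which indicates perturbed polyadenylation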
T cruzi repl: T. cruzi replication inhibition; T. cruzi beta-gal in NIH3T3, luminescence, 90 h; inhibition, % (no concentration beside the values); 1.4% of 300,000 active; AID 1885;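 active = mean inhibition across valid replicates above about 55%, limit read from the data; inconclusive = mean below that limit but half or more replicates reach it; inactive = mean below it, under half of replicates reach it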;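 also: signal also drops with host cell toxicity which is not excluded here; higher percent means less beta-gal luminescence so fewer parasites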
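System: Mouse NIH/3T3 fibroblasts infected with β-gal-expressing T. cruzi Tulahuen C4 | Quantity: NIH/3T3 cells, 5,000 per well | Reagent: 5000 reporter trypomastigotes per well | Dosing: Compound pinned at 50 nL/well, DMSO | Schedule: 3 h host attachment, then at least 90 h co-culture | Detection: GalScreen luminescence, 60 min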
NALP3 yeast inh: NALP3 inhibition in yeast; Yeast reconstituted NLRP3/ASC/caspase-1, beta-gal luminescence, 24 h; AID 2825; 0.39% of 330,000 active; inhibition, % at 10 µM;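 active = inhibition of 50% or more; inactive = inhibition below 50%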
L major viab: Leishmania major promastigote growth inhibition; AID 1063; Leishmania major promastigotes, resazurin fluorescence viability; 9% of 200,000 active; inhibition, % at 10 µM; in the data active = inhibition above about 50%;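 also: promastigotes grown with compound for 44 hours at 28 °C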
Calb FLC: C. albicans growth modulation with fluconazole; C. albicans CaCi-2 (fluconazole-resistant clinical isolate) + fluconazole, Alamar Blue growth, 48 h; growth inhibition, % (no concentration beside the values); 0.57% of 300,000 active;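 active = growth inhibition above about 58% in most replicates, limit read from the data, passing the limit was not always enough; inconclusive = exactly half the replicates above a set limit; inactive = most replicates below a set limit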;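 also: all wells also contain fluconazole at 8 µg/ml as a sub-toxic cotreatment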
NALP1 inh: NALP1 inhibition; AID 2071; 0.61% of 280,000 active; inhibition, % at 10 µM; S. cerevisiae NALP1/ASC/caspase-1 growth, X-gal OD620, 72 h; in the data active = inhibition mostly above about 24%, no sharp cut-off; inactive = mostly below about 32%
Large screens that a line does not name were inactive. The entries come from a sample that favours hits as a whole.

O=c1[nH]nc(Cc2ncc(C(F)(F)F)cc2Cl)c2ccccc12	none (no result: L major viab)
Cc1cccc(NS(=O)(=O)c2ccc3[nH]c(=O)oc3c2)c1C	none (no result: PolyA inhibitor, T cruzi repl, L major viab, Calb FLC, NALP1 inh)
COc1cccc(N2CCN(c3cnc4ccccc4n3)CC2)c1	L major viab 70
N#Cc1c(Cl)nsc1NCCN1CCOCC1	none (no result: L major viab)
CC1(C)CC(=O)c2sc(NS(=O)(=O)c3ccc(F)cc3)nc2C1	none
O=C(Nc1ccc(NC(=O)c2ccc([N+](=O)[O-])o2)cc1Cl)c1ccco1	none (no result: L major viab)
COc1ccc(OC)c(-n2c(SCC(=O)Nc3cc(C)on3)nnc2-c2c[nH]c3ccccc23)c1	L major viab 100
O=c1[nH]c(CN2CCOCC2)nc2ccccc12	NALP1 inh 24.0
CCCCOC(=O)C1=C(C)Nc2ncnn2C1c1cccc(OC)c1OC (stereo unspecified)	none
c1ccc2c(OCCCN3CCCCCC3)cccc2c1	none (no result: L major viab)
Cc1ccccc1OCCn1cc(C(=S)N2CCN(C)CC2)c2ccccc21	L major viab 79.1
COCc1cc(N2CCCC2)nc(-c2ccccc2)n1	none
CCN(C(=O)COC(=O)c1cc(-c2cccc3ccccc23)nc2ccccc12)C1CCS(=O)(=O)C1 (stereo unspecified)	none
COCCn1cnnc1SCC(=O)Nc1cc(OC)c([N+](=O)[O-])cc1C	Calb FLC 114.0
Cn1cccc1Cc1nnc(SCC(=O)NCc2ccco2)n1-c1ccc(F)cc1	none
COc1ccc(C(=O)COc2ccc(C)cc2NC(C)=O)cc1	none (no result: T cruzi repl, L major viab)
c1ccc(-c2n[nH]c(-c3ccccn3)n2)cc1	none
O=C(NCCCO)C(=O)NCc1ccncc1	none
Cc1cc2oc(=O)cc(CNc3ccccc3F)c2cc1O	T cruzi repl 58.6 (no result: L major viab)
COc1ccc([C@H]2CC(=O)C=C(c3ccc(Cl)c(Cl)c3)C2)cc1	none (no result: PolyA inhibitor, T cruzi repl, L major viab, Calb FLC, NALP1 inh)
CC(C)c1nnc(NC(=O)C2CCN(C(=O)Nc3ccc(Cl)cc3)CC2)s1	none (no result: L major viab)
CCOC(=O)c1c(C)n(CCO)c2ccc(O)cc12	none
COc1ccc(-c2cc(N)n(S(=O)(=O)c3ccc(F)cc3)n2)cc1OC	L major viab 51.1
CCC1CCc2sc(C(=O)NC3CCN(Cc4ccccc4)CC3)cc2C1 (stereo unspecified)	T cruzi repl 60 (no result: L major viab, NALP1 inh)
CC1=NCCN1S(=O)(=O)c1cc(Cl)ccc1Cl	none
O=C(c1ccc(Cl)c(S(=O)(=O)Nc2ccccc2C(=O)N2CCc3ccccc3C2)c1)N1CCc2ccccc2C1	PolyA inhibitor inconclusive, L major viab 78 (no result: NALP1 inh)
O=C1C(CCCNC(=S)NCc2ccccc2)NC(=S)N1Cc1ccccc1 (stereo unspecified)	none
Cc1cc(Cl)ccc1NC(=S)NCCN1CCOCC1	PolyA inhibitor inconclusive, L major viab 60
O=C1c2ccccc2C(=O)c2c1oc(C(F)(F)F)c2C(=O)c1ccccc1	T cruzi repl 58.9, L major viab 98.9
CCn1c(=O)cc(SCC(=O)Nc2ccc(C)cn2)c2ccccc21	none
CN1CCN(CCCNC(=O)c2ccc(Cn3c(=S)[nH]c4ccc(Br)cc4c3=O)cc2)CC1	none
CC(=O)c1ccc(O[C@@H]2O[C@H](CO)[C@@H](O)[C@H](O)[C@H]2O)cc1	none (no result: PolyA inhibitor, T cruzi repl, L major viab, Calb FLC, NALP1 inh)
COc1ccc(NC(=O)NC2CCCCCCC2)cc1	none (no result: L major viab)
O=C(CCS(=O)(=O)c1ccccc1)Nc1nnc(C(F)(F)F)s1	Calb FLC 97 (no result: L major viab)
COC(=O)c1c(C(=O)OC)n(CCCN)c2ccc(C)cc12	L major viab 58.5
COc1cccc(CNC(=O)C(CCSC)NS(=O)(=O)c2ccc3c(c2)oc(=O)n3C)c1 (stereo unspecified)	none
CCn1cc(C(=O)NCc2ccccc2)c(=O)c2cc(F)c(N3CCN(C(=O)c4ccco4)CC3)cc21	L major viab 95
CCc1cccc2c1NC1(CCCC1)CC2C (stereo unspecified)	none (no result: L major viab, NALP1 inh)
O=C(Cn1nnc2ccccc2c1=O)N[C@@H](Cc1ccccc1)C(=O)O	none (no result: L major viab)
CC(C)CC(=O)N1CCN(c2ccc([N+](=O)[O-])cc2Cl)CC1	none
O=C(CN1CCOc2ccccc21)NC1CCN(Cc2ccccc2)CC1	L major viab 78
C=CCN(CC=C)C(=O)c1ccc(OC2CCN(Cc3ccccn3)CC2)cc1	L major viab 59
COC(=O)c1ccc(C2NC(=S)N(c3ccccc3)C(C)=C2C(=O)Nc2ccccc2OC)cc1 (stereo unspecified)	L major viab 72.1
Clc1ccc(-c2nc3n(n2)Cc2ccccc2-3)cc1	none
CCCc1nc2ccc(NC(C)=O)cc2c(=O)n1Cc1ccc(Cl)cc1	L major viab 83.1
Cc1c(C(=O)Nc2ccc(-c3nnc4n3CCCCC4)cc2)oc2c1ccc1ccccc12	T cruzi repl 56
CC(C)CCSc1nc(N)c(C#N)cc1C#N	T cruzi repl 67, L major viab 76 (no result: NALP1 inh)
COc1ccc(NC(=S)N(Cc2ccc(C)cc2)Cc2ccccn2)cc1	T cruzi repl 77.5, L major viab 95.4
COc1nc(N2CCOCC2)nc(C)c1[N+](=O)[O-]	L major viab 62
CCc1nc(Nc2cccc(O)c2)c2oc3ccccc3c2n1	none (no result: L major viab)
Brc1c(OCCOCCn2cncn2)ccc2ccccc12	L major viab 65
CCc1c(C#N)c(SCCC(=O)Nc2ccc(F)cc2)nc2c1C(=O)CC(C)(C)C2	T cruzi repl 56.2
O=c1[nH]c(CN2CCN(C/C=C/c3ccccc3)CC2)nc2ccccc12	T cruzi repl 72.1
Cc1ccc(CN2CCN(/N=C/c3ccc(C)s3)CC2)cc1	L major viab 67.7
Cc1ccc(NC(=O)NCc2cccn2C)cc1C	none (no result: L major viab)
COc1cccc(-c2cc3nc4c(c(NCC(C)(C)CN(C)C)n3n2)CCCC4)c1	T cruzi repl 60.8, L major viab 77.2
Cc1ccc(C(=O)/C=C/c2cn(CC(O)CN3CCOCC3)c3ccccc23)cc1 (stereo unspecified)	L major viab 53 (no result: PolyA inhibitor, T cruzi repl, NALP3 yeast inh, Calb FLC)
COc1cc(C(C(=O)NCc2ccccc2)N(Cc2ccco2)C(=O)c2cnccn2)cc(OC)c1OC (stereo unspecified)	none
CCCCSc1cnn(-c2ccccc2)c(=O)c1SCCCC	L major viab 78.7, Calb FLC inconclusive
OC(COc1ccc2ccccc2c1)CN1CCN(c2ccc(F)cc2)CC1 (stereo unspecified)	NALP1 inh 44
